Laboratory results: ChEMBL document CHEMBL2424622, “Development of amino-pyrimidine inhibitors of c-Jun N-terminal kinase (JNK): kinase profiling guided optimization of a 1,2,3-benzotriazole lead” (Bioorg Med Chem Lett, 2013)

Assays:
[1] = molecular target: T1, MAP/microtubule affinity-regulating kinase 4 (Homo sapiens) (UniProt Q96L34); assay: Competitive binding affinity to MARK4 (unknown origin) at 10 uM in presence of ATP relative to control
T1 sequence (whole entry): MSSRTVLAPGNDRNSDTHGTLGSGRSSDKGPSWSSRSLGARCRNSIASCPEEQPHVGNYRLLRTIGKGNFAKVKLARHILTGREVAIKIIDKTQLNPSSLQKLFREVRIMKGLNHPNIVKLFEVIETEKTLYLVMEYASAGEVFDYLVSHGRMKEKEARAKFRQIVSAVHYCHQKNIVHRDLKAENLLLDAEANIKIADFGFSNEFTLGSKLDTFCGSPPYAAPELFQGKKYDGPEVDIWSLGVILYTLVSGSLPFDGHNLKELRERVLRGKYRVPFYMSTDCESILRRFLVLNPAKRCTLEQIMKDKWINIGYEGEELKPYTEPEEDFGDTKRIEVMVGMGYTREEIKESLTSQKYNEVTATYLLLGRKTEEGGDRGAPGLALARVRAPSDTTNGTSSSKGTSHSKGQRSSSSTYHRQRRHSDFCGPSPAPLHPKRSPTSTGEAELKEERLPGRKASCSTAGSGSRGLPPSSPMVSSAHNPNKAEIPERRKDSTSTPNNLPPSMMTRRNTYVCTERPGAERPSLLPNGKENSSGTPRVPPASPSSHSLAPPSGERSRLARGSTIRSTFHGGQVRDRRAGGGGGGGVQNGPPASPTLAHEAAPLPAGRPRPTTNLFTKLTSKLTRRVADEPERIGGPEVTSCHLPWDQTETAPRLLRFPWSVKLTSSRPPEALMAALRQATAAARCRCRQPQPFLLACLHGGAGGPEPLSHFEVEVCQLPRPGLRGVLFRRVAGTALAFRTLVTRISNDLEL
Summary of the method: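 In vitro ATP-site competition binding assay across a diverse panel of 128 kinases, with compound tested at a single concentration. Kinase selectivity scores (S15) were calculated from the panel profiles.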

[2] = system: Mast/stem cell growth factor receptor Kit (Homo sapiens), P10721 [V559D]; assay: Competitive binding affinity to KIT V559D mutant (unknown origin) at 10 uM in presence of ATP relative to control
Mast/stem cell growth factor receptor Kit (Homo sapiens), P10721 [V559D], sequence (P10721 whole entry V559D): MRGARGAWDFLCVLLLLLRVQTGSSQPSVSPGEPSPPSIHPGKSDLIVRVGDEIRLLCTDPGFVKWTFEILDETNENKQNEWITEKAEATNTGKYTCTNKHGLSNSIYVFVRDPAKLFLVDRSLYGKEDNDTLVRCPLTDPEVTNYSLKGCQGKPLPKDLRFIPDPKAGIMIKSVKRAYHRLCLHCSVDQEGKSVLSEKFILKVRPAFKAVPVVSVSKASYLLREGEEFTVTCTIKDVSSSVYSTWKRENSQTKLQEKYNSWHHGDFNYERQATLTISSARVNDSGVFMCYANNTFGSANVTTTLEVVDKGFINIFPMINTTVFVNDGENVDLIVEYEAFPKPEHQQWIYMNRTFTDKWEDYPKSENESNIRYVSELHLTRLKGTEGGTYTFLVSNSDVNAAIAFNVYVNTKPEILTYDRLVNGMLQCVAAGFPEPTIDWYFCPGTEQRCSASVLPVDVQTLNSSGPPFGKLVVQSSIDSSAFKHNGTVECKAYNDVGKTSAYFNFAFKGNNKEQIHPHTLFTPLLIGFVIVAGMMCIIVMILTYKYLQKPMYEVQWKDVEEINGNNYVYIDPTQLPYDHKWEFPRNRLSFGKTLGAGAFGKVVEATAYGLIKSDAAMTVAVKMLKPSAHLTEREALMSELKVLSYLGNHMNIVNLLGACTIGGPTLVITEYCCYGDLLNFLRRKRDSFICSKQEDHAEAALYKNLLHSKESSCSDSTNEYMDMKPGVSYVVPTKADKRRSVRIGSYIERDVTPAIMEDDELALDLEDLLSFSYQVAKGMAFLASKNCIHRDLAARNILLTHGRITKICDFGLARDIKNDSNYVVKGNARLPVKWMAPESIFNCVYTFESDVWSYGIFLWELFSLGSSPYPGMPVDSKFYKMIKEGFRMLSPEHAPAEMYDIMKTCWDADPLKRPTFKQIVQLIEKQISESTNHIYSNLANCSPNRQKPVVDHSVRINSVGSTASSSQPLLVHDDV

[3] = molecular target: Mitogen-activated protein kinase 6 (Homo sapiens, UniProt Q16659); assay: Competitive binding affinity to ERK3 (unknown origin) at 10 uM in presence of ATP relative to control
Mitogen-activated protein kinase 6, sequence (Q16659 whole entry): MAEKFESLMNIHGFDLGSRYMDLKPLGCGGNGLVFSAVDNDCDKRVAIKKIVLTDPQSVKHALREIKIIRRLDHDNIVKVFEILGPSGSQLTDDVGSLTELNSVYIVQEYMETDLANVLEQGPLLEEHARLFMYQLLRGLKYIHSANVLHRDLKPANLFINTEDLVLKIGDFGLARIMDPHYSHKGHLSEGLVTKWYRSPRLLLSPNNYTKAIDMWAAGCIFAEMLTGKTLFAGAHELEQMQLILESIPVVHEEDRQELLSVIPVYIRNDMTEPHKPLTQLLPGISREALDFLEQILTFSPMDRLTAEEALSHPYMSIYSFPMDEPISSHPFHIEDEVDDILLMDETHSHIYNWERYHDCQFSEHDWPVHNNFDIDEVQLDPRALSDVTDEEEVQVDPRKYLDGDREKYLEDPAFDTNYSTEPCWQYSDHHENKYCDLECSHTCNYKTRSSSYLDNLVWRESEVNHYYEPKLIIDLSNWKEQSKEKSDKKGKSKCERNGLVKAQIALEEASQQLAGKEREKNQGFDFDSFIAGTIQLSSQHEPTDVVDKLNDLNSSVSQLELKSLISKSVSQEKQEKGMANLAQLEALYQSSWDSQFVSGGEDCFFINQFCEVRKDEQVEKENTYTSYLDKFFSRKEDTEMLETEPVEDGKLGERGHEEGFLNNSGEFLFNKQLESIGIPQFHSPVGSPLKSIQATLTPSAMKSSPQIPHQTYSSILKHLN

[4] = molecular target: T2, Serine/threonine-protein kinase tousled-like 1 (Homo sapiens) (UniProt Q9UKI8); assay: Competitive binding affinity to TLK1 (unknown origin) at 10 uM in presence of ATP relative to control
T2 sequence (whole entry): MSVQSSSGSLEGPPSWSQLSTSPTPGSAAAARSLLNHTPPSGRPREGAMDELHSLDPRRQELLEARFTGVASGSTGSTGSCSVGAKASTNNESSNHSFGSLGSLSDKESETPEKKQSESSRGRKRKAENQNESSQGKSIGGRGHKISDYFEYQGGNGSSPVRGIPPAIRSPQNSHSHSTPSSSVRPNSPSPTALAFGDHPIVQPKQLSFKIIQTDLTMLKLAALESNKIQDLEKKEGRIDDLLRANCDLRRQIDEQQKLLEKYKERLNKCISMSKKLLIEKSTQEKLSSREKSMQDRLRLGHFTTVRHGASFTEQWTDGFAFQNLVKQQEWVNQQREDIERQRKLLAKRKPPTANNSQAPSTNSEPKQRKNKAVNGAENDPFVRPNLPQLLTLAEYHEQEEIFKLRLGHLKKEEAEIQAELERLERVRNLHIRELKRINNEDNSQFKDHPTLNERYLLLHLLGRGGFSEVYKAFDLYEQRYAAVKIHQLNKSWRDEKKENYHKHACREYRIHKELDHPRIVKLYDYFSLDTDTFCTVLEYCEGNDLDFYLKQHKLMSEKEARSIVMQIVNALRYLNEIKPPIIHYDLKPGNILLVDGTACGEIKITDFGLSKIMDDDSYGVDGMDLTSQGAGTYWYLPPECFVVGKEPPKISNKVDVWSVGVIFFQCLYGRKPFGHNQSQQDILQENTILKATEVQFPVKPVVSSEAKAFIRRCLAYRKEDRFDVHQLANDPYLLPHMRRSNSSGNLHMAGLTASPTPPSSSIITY

[5] = molecular target: T3, cGMP-dependent protein kinase 2 (Homo sapiens) (UniProt Q13237); assay: Competitive binding affinity to PRKG2 (unknown origin) at 10 uM in presence of ATP relative to control
T3 sequence (whole entry): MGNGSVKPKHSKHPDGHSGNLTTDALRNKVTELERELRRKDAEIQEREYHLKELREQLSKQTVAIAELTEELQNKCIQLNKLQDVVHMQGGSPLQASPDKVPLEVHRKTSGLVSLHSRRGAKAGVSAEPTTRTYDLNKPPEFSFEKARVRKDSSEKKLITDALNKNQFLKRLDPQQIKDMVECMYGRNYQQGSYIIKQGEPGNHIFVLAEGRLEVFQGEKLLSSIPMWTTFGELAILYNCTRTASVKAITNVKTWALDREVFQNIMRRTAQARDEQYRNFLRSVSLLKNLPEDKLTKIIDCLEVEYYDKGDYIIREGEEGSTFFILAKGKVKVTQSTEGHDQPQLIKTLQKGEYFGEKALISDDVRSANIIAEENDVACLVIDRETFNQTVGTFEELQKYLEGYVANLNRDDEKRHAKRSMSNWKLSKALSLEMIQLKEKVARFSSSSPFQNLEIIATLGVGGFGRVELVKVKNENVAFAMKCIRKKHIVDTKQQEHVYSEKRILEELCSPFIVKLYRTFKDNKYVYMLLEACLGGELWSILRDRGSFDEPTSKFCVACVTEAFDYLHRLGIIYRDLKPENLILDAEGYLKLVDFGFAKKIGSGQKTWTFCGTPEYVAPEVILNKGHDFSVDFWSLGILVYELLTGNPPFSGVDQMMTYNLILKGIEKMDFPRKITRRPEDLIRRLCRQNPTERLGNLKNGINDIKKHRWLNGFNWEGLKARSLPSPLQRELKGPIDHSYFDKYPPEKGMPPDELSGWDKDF

SMILES | inhibition [1] [%] | inhibition [2] [%] | inhibition [3] [%] | inhibition [4] [%] | inhibition [5] [%]
O[C@H]1CC[C@H](Nc2nccc(-n3nnc4ccccc43)n2)CC1 | < 50 | 91 | 100 | < 50 | < 50
CS(=O)(=O)CCCOc1cccc2c1ccn2-c1ccnc(N[C@H]2CC[C@H](C(=O)N3CCC(O)CC3)CC2)n1 |  |  | > 85 |  | 
O[C@H]1CC[C@H](Nc2nccc(-n3ncc4ccccc43)n2)CC1 | < 50 | 92 | 100 | < 50 | < 50
O[C@H]1CC[C@H](Nc2nccc(-c3n[nH]c4ccccc34)n2)CC1 | 67 | 99 |  | 90 | < 50
O[C@H]1CC[C@H](Nc2nccc(-n3ccc4ccccc43)n2)CC1 | < 50 | 73 | 99 | < 50 | < 50
